TAAR1 ag: agonists of human TAAR1 | Q96RJ0 | activation, % at 3 µM | CHO RD-HGA16 TAAR1, Fluo-8 calcium fluorescence; vehicle wells 0%, saturating PEA agonist 100% | 360,000 tested, 0.99% active;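 active = activation above the mean activation of all test compounds in the run plus 3 SD, cut at about 38% in these data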
Target sequence (Q96RJ0 whole entry, looked up): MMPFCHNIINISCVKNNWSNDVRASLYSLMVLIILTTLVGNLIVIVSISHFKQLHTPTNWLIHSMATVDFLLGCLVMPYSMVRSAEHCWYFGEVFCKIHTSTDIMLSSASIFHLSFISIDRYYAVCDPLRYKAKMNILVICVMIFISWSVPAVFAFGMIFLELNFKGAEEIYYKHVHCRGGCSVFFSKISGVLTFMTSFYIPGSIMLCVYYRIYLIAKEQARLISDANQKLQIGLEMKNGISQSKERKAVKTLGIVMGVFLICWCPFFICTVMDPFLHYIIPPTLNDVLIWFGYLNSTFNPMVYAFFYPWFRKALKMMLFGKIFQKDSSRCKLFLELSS
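Assay system: CHO-derived RD-HGA16 cells with stable Gα16 and human TAAR1; timing: 17-24 h seeding, 75 min 37 °C dye, 30 min RT; read-out: % activation from peak over basal fluorescence ratio, DMSO-to-PEA scaled; measured by: kinetic Fluo-8 calcium fluorescence; benchmarks: low control DMSO, high control PEA (EC100); doses: 3 µM single concentration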
OX1R antag-1: antagonists of human orexin 1 receptor; inhibition, % at 5 µM; CHO/OX1R cells, Fluo-8 calcium fluorescence, orexin A; 330,000 tested, 0.43% active;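 active = inhibition above its plate's threshold, mean inhibition of all tested compounds on the plate plus 3 SD, cut at about 37% in these data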;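 note: 0% = orexin A challenge wells and 100% = SB-334867-A antagonist wells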
Target sequence (O43613 whole entry, looked up): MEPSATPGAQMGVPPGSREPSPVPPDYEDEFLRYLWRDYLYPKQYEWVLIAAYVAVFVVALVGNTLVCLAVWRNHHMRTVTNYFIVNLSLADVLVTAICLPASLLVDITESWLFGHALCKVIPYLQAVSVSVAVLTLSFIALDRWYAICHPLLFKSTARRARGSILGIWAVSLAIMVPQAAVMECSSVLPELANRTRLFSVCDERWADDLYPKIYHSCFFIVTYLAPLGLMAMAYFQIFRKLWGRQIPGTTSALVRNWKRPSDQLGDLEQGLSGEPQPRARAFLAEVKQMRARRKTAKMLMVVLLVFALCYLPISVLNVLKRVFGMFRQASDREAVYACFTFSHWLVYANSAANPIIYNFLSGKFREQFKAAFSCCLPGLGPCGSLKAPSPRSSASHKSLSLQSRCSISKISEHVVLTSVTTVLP
TAAR1 antagonist: antagonists of human TAAR1; CHO RD-HGA16 TAAR1, Fluo-8 calcium fluorescence, antagonist; Q96RJ0; 360,000 tested, 1.5% active; inhibition, % at 3 µM;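 active = inhibition above a per-plate cutoff, the mean inhibition of test compounds on that plate plus 3 SD, cut at about 49% in these data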;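 note: 0% = DMSO plus EC80 beta-PEA response and 100% = DMSO alone without agonist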
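System: CHO RD-HGA16 cells bearing hTAAR1. Reagent: EC80 β-phenethylamine stimulus. Schedule: seeding 17-24 h prior, 75-min 37 °C, 30-min RT dye loading. Signal: Fluo-8 intracellular calcium dye fluorescence, real-time kinetic reads. Read-out: % inhibition from peak post-agonist over basal fluorescence ratio. Benchmarks: vehicle wells and EC80 agonist wells. Replicates: n of 1.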
CHO parental Ca: counter-screen for OX1R antagonists: effect in parental CHO cells. parental CHO-K1, ATP-induced calcium, Fluo-8 fluorescence. inhibition, % at 5.6 µM. 330,000 tested, 0.63% active. AID 463079;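 active = inhibition above that plate's mean sample inhibition plus 3 SD, cut at about 26% in these data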;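 note: 0% = ATP-challenged DMSO wells and 100% = DMSO wells without ATP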
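Assay system: untransfected parental CHO cell line. Also added: ATP agonist challenge. Dosing: one dose, 5.6 µM nominal. Measured by: Fluo-8 fluorescence. Read-out: % inhibition. Benchmarks: ATP wells versus no-ATP DMSO wells. Repeats: no replicates.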
OX1R antag-2: antagonists of human orexin 1 receptor (OX1R); O43613; OX1R-expressing cells, FRET antagonist read-out; inhibition, % at 6.6 µM; 330,000 tested, 1.8% active; in the data active = inhibition mostly above about 38%, no sharp cut-off; inactive = mostly below about 40%;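 note: 0% = agonist challenge alone and 100% = reference antagonist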
TAAR1 ag confirm: human TAAR1 agonism, confirmed. shares compounds with TAAR1 ag. CHO RD-HGA16 TAAR1, Fluo-8 calcium fluorescence; scaled: DMSO 0%, maximal phenethylamine 100%. activation, % at 3 µM. 2,400 tested, 82% active. AID 651783;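 active = activation above a cutoff set at the run's mean compound activation plus 3 SD, cut at about 39% in these data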
Ga16 nonsel ag: nonselective agonist in parental cells, TAAR1 agonist counter-screen; shares compounds with TAAR1 ag; CHO-Ga16 parental, Fluo-8 calcium fluorescence; normalized to maximal ATP response, DMSO zero; activation, % at 3 µM; 2,400 tested, 50% active; AID 651787;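 active = activation above the run cutoff, the mean activation over all tested wells plus 3 SD, cut at about 12% in these data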;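 note: 0% = DMSO wells and 100% = maximal ATP response on the peak over basal ratio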
TAAR1 desensitize: human TAAR1 agonist that also desensitizes the receptor; shares compounds with TAAR1 ag; CHO RD-HGA16 hTAAR1, Fluo-8 calcium, beta-PEA response inhibition; inhibition, % at 3 µM; 2,400 tested, 46% active;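 active = inhibition above the run cutoff, the mean inhibition of all test compounds plus 3 SD, cut at about 49% in these data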;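 note: beta-PEA stimulus applied at its EC80; loss of beta-PEA calcium signal after compound pretreatment read as receptor desensitization; 0% = DMSO with beta-PEA at EC80 and 100% = DMSO alone without agonist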
Ga16 nonsel ant: nonselective Ga16 antagonism, counter-screen; shares compounds with TAAR1 ag; CHO-Ga16 ATP-induced calcium, Fluo-8 fluorescence; inhibition, % at 3 µM; 2,400 tested, 39% active; AID 651952;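 active = inhibition above the plate's mean compound inhibition plus 3 SD, computed per plate, cut at about 22% in these data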;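 note: 0% = EC80 ATP with DMSO and 100% = DMSO wells without ATP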
* = called active by the depositor; / = no result given. In the library only some 3.9% were active in any assay of this set; here they are far more common.

SMILES | TAAR1 ag | OX1R antag-1 | TAAR1 antagonist | CHO parental Ca | OX1R antag-2 | TAAR1 ag confirm | Ga16 nonsel ag | TAAR1 desensitize | Ga16 nonsel ant
O=c1c2ccccc2c2ccccc2c(=O)n1Nc1ccccc1 | 4.4 | / | -18.7 | / | / | / | / | / | /
Fc1ccc(-[n+]2nc(Nc3ccccc3)sc2-c2c(Cl)cccc2Cl)cc1 | 74.0* | 11.1 | 32.3 | 34.1 | 30.0 | 88.7* | 34.8* | 72.8* | 29.0*
Cc1ccccc1C(=O)NNC(=S)NC(=O)c1ccc(Cl)cc1Cl | 181.3* | 22.5 | 108.9* | 2.1 | 13.3 | 132.4* | 103.1* | 104.1* | 80.7*
COc1ccc(CNC(=O)c2cccnc2Sc2ccc(Cl)cc2)cc1 | / | -17.8 | / | -6.3 | 5.9 | / | / | / | /
C[C@H](CO)N1C[C@H](C)[C@@H](CN(C)Cc2ccncc2)OCc2cnnn2CCCC1=O | 2.9 | / | -16.3 | / | / | / | / | / | /
N=c1c(C(=O)NCC2CCCO2)cc2c(=O)n3ccccc3nc2n1C1CCCCC1 (stereo unspecified) | 0.5 | -9.2 | -15.2 | -5.2 | 53.3 | / | / | / | /
CC(=O)c1sc2nc(SCC(=O)NCCc3ccccc3)[nH]c(=O)c2c1C | 89.7* | -2.6 | 43.3 | -10.4 | 4.4 | 96.8* | 19.1* | 56.3* | -0.7
Cc1c(Br)c([N+](=O)[O-])nn1CC(=O)N1CCc2ccccc2C1 | 62.9* | -24.4 | -22.0 | -6.1 | 29.0 | 59.9* | 2.0 | 15.3 | 7.0
CCOC(=O)N[C@H](C(=O)N1CCC[C@H]1C(=O)NCCc1ccccc1Cl)C1CCCCC1 | 61.0* | / | 75.4* | / | / | 85.8* | -0.5 | 95.5* | -2.0
O=S1(=O)CC(N2CCCC2)CN1CCc1ccccc1 (stereo unspecified) | 56.2* | / | -7.2 | / | / | 45.0* | 0.0 | 6.0 | 16.1
COc1ccc(C(=O)N2CCC[C@@H]2C(=O)N2CCC[C@@H]2C(=O)NCc2ccccc2)cc1F | 3.1 | / | -10.0 | / | / | / | / | / | /
CC(=O)Nc1nnc(-c2ccc3c(c2)CCCC3)o1 | -0.7 | -21.0 | 15.2 | -4.5 | 6.5 | / | / | / | /
CCNC(=O)C1CCCN(C(=O)c2cccc(C(F)(F)F)c2)CC1 (stereo unspecified) | 0.7 | / | -2.8 | / | / | / | / | / | /
Cc1c(N2CCCCC2)[nH]c2ccccc12 | 1.8 | / | -10.8 | / | / | / | / | / | /
CCc1nc2c(OCc3ccc(OC(F)F)cc3)cccn2c1N(C)C(=O)c1ccc(OC)cc1 | 0.0 | / | -12.4 | / | / | / | / | / | /
CCCCNC(=O)c1[nH]c(C2CCNCC2)nc1-c1cccc(C(F)(F)F)c1 | -0.2 | / | -4.7 | / | / | / | / | / | /
CCOc1ccccc1N1CC(C(=O)N(Cc2nnc(-c3ccccc3Cl)o2)C2CC2)CC1=O (stereo unspecified) | 1.7 | -6.0 | 1.5 | -21.5 | 7.4 | / | / | / | /
CCC(=O)Nc1ccc(C(=O)Nc2ccc(Br)cc2F)cc1 | 74.9* | 6.6 | 82.9* | 2.4 | 5.5 | 13.9 | 3.0 | 11.1 | 12.6
O=C1/C(=C\c2cc([N+](=O)[O-])ccc2O)SC(=S)N1Cc1ccc(Cl)cc1 | 83.7* | 68.4* | 86.8* | 62.1* | 31.6 | 112.7* | 121.1* | 102.4* | 96.8*
COc1ccc(/C=C/C(=O)NC(=S)NNC(=O)Cc2cccs2)cc1 | 48.4* | 2.0 | 27.8 | 22.7 | 9.4 | 29.6 | 18.6* | 23.7 | 25.4*
COc1cc(/C=C2/C(=O)NN(c3cccc(Cl)c3)C2=O)cc(OC)c1O | 17.9 | -6.1 | 7.8 | -13.6 | 12.4 | / | / | / | /
CC(CNC(=O)[C@H]1O[C@@H](n2cnc3c(=O)[nH]c(N)nc32)[C@H](O)[C@@H]1O)c1ccccc1 (stereo partly specified) | 84.2* | / | 66.5* | / | / | 94.4* | 0.4 | 79.7* | -0.7
CCCCNC(=O)C1(C)CCN1C(=O)c1cc(C)n(C(C)(C)C)n1 (stereo unspecified) | 0.4 | / | -30.7 | / | / | / | / | / | /
O=C(CSc1nnc(CNC(=O)c2ccccc2)o1)NCC1CCCO1 (stereo unspecified) | 0.5 | -15.9 | -15.9 | -0.6 | 10.0 | / | / | / | /
O=C(NCCC1=CCCCC1)c1coc(=O)c(Br)c1 | 62.0* | -30.3 | 14.4 | -9.8 | 16.1 | 48.3* | 1.2 | 1.6 | -0.7
SMILES | TAAR1 ag | OX1R antag-1 | TAAR1 antagonist | CHO parental Ca | OX1R antag-2 | TAAR1 ag confirm | Ga16 nonsel ag | TAAR1 desensitize | Ga16 nonsel ant
CCOC(=O)N1CCN(C(=O)c2oc3ccc(S(=O)(=O)N4CCCCCC4)cc3c2C)CC1 | 10.5 | -31.6 | 1.6 | -40.8 | -12.6 | / | / | / | /
Cc1cccc(N/C(N)=N/c2nc(C)cc(C)n2)c1 | 58.4* | 17.2 | 56.2* | 23.2 | 13.8 | 80.1* | 43.3* | 81.1* | 53.1*
CC1(C)CC(=O)C=C(c2ccc(COC(=O)c3ccc(Br)cc3)cc2)C1=O | 3.4 | / | 30.7 | / | / | / | / | / | /
CC(C)CC(N)c1csc(NC(=O)C(c2ccccc2)c2ccccc2)n1 (stereo unspecified) | 74.9* | / | 66.2* | / | / | 75.2* | 33.6* | 72.7* | 50.1*
Cn1nc(C(C)(C)C)cc1C(=O)N1CCCCC1c1cc(C(=O)Nc2ccccc2)no1 (stereo unspecified) | 1.0 | / | 11.6 | / | / | / | / | / | /
COc1ccc2[nH]c3c(N4CC(C)OC(C)C4)ncnc3c2c1 (stereo unspecified) | 4.5 | -15.8 | 8.9 | -10.1 | 14.3 | / | / | / | /
CN(C(=O)CCc1nc(-c2ccccc2F)no1)c1ccccc1 | 44.9* | -10.0 | -18.8 | 4.5 | 0.6 | 6.3 | 7.3 | 4.5 | 1.8
COC(=O)[C@]12CCCCC=C1N(Cc1ccccc1)C(=O)[C@H](CC(=O)NCCc1ccccc1OC)C2 | 70.1* | / | 56.9* | / | / | 91.4* | 2.1 | 76.6* | 6.1
OC(COc1c(F)cc(Br)cc1F)CN1CCc2ccccc2C1 (stereo unspecified) | 55.1* | -38.1 | 11.2 | -17.1 | 11.8 | 66.2* | 0.4 | 17.2 | 10.0
O=C(N[C@@H](Cc1cccnc1)C(=O)N1CCC[C@H]1C(=O)NCCc1ccccc1Cl)c1cccs1 | 47.7* | / | 47.6 | / | / | 81.9* | 4.3 | 84.2* | 4.1
CC1(C(=O)NC(=S)NNC(=O)c2ccncc2)CCCCC1 | 92.5* | 20.6 | 23.8 | -5.3 | 11.0 | 69.9* | 52.4* | 21.9 | 23.0*
NC(=O)c1ncn([C@@H]2O[C@H](C(=O)N[C@H](Cc3ccccc3)C(=O)O)[C@@H](O)[C@H]2O)n1 | -0.2 | / | -10.8 | / | / | / | / | / | /
CC1(C)OC(=O)C2=C(CC(CCc3ccccc3)OC2c2cccc(C(F)(F)F)c2)O1 (stereo unspecified) | -1.1 | / | 0.7 | / | / | / | / | / | /
